Data on 1 compound can be found in ChEMBL document CHEMBL1139384, “First Cdc7 kinase inhibitors: pyrrolopyridinones as potent and orally active antitumor agents. 2. Lead discovery” (J Med Chem, 2009).

A word on the IC50: it is the point on the concentration scale where inhibition reaches its midpoint. High values mean a need for much substance, low ones inhibition by little substance.

A short description of series [1]: Apparent permeability by PAMPA method. It is filed as ADME. The conditions noted are these: read-out: permeability. For orientation: In PAMPA a lipid-coated filter parts donor from acceptor wells.
Series [2] concerns A2780. As to the kind of experiment: Antiproliferative activity against human A2780 cells after 72 hrs by luciferase based assay. It is filed as functional, cell-based. The conditions noted are these: Homo sapiens, A2780, 72 h.
The subject of the next series is MCF7. Put plainly: Antiproliferative activity against human MCF7 cells after 72 hrs by luciferase based assay. In kind it is functional, cell-based. Particulars: MCF7, 72 h.
The next series concerns COLO 205. Put plainly: Antiproliferative activity against human COLO205 cells after 72 hrs by luciferase based assay. Particulars: COLO 205, 72 h. It is filed as functional, cell-based.
Series [3] in a line: Antiproliferative activity against human […] cells after 72 hrs by luciferase based assay. In kind it is functional, cell-based. In a few lines:
(§1)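 Cells seeded at 2500–5000/well in complete medium (RPMI1640, McCoy's or DMEM with 10% FCS, by line); compound added after 24 h, 72 h at 37 °C, 5% CO2.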

For a further series, the system named is HT-29. As to the kind of experiment: Antiproliferative activity against human HT-29 cells after 72 hrs by luciferase based assay. The conditions noted are these: HT-29, 72 h. It is filed as functional, cell-based. In a few lines: as §1
The next series deals with L-363. Put plainly: Antiproliferative activity against human L363 cells after 72 hrs by luciferase based assay. In kind it is functional, cell-based. The conditions noted are these: L-363, 72 h. The method, boiled down: as §1
The nature of series [4]: Antiproliferative activity against human SW403 cells after 72 hrs by luciferase based assay. Particulars: SW-403, 72 h. In kind it is functional, cell-based. In a few lines:
as §1

For a further series, the system named is SW48. As to the kind of experiment: Antiproliferative activity against human SW48 cells after 72 hrs by luciferase based assay. It is filed as functional, cell-based. The conditions noted are these: SW48, 72 h. In a few lines:
as §1

A short description of series [5]: Antiproliferative activity against human NCI-H929 cells after 72 hrs by luciferase based assay. Particulars: NCI-H929, 72 h. In kind it is functional, cell-based. In a few lines:
as §1

For another series, the system named is OPM-2. As to the kind of experiment: Antiproliferative activity against human OPM2 cells after 72 hrs by luciferase based assay. Particulars: OPM-2, 72 h. In kind it is functional, cell-based. In a few lines:
as §1

For the next series, the system named is NHDF. As to the kind of experiment: Antiproliferative activity against human NHDF cells after 72 hrs by luciferase based assay. It is filed as cell-based.
The test system of series [6] is A2780. As to the kind of experiment: Antitumor activity against human A2780 cells xenografted in CDI nu/nu mouse assessed as tumor growth inhibition at 60 mg/kg, po administered for 10 days. It is filed as functional. The conditions noted are these: A2780, 240 h, read-out: TGI. Background: In xenograft studies the graft and the host belong to different species.
For the next series, the system named is Rattus norvegicus. Put plainly: Antitumor activity against DMBA-induced mammary carcinoma in CD OFA rat assessed as duration of tumor stabilization maintenance at 20 mg/kg, po administered for 10 days. In kind it is functional. In a few lines:
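DMBA tumors induced in female CD OFA rats by single intragastric 20 mg DMBA in sesame oil; after about 50 days, rats with a mammary tumor of at least 1 cm given 20 mg/kg orally twice daily for 10 days in glucose solution, or vehicle; 10 per group; tumor volume by Vernier calipers.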

Regarding `O=C1NCCc2[nH]c(-c3ccncc3)cc21`, the Papp in series [1] worked out at 1.84 ×10⁻⁶ cm/s. The IC50 in the series on A2780 [2] amounted to 1100 nM; with MCF7, 1300 nM; with COLO 205, 1500 nM; in series [3], 1000 nM; in the series with HT-29 it was 5000 nM; with L-363, 1600 nM. Also, the concentration for half-maximal inhibition (IC50) in [4] was found to be 1000 nM; in the series with SW48, 1200 nM; in series [5], 1800 nM; with OPM-2, 4500 nM; with NHDF, 1600 nM. The inhibition in vivo at 60 mg/kg in the series on A2780 [6] was found to be 50%. For the same compound, in the series on Rattus norvegicus, the Activity stood at 25 days.
